Experimental findings from the RNAGym collection of RNA variant scans (doi:10.1126/science.aae0568) are described below.

Sequences and labels used below:
B1: tRNA (parent)
chain: GUUCCGUUGGCGUAAUGGUAACGCGUCUCCCUCCUAAGGAGAAGACUGCGGGUUCGAGUCCCGUACGGAACG

Variants at the floor of the assay were thinned out.

The variants in this data set derive from B1. The experiment in a line: yeast fitness relative to wild type (ratio to wild type); higher = fitter; tRNA-Arg(CCU), competitive growth, 37 C, YPD. The gist of the method:
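Variants of the tRNA-Arg(CCU) gene were chemically synthesised with a 3% per-site mutation rate across 69 sites and placed at the native genomic locus in Saccharomyces cerevisiae. Six parallel replicates of the pooled strains were competed in YPD at 37°C for 24 hours, and gene amplicons from the start and end populations were read by 100-nucleotide paired-end sequencing. Darwinian fitness relative to wild type was derived from changes in genotype frequencies. Genotypes required ≥ 100 starting reads, and estimates < 0.5 were set to 0.5.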
As for A20U C31G G38A C61A G63A, the yeast fitness was not above 0.5. For G9A C31A G41C A69C, the yeast fitness is not above 0.5.

For the variant C24A A36G A37G A69U, the yeast fitness was not above 0.5. With U8A A42U A43U the figure was 0.58; with U8C C11G A15C A70C, not above 0.5; with G9A U54A A69C, 0.746. With A14C C66G the figure was 0.558; with U3C C46A G48A C66U, 0.629.

Take U8C G9A: the yeast fitness was found to be 0.894. Take A15C G41C A45C C62U: the yeast fitness is not above 0.5. Turning to A43U C55U C66U, the yeast fitness worked out at 0.619. Under U19A U26C C30A stands 0.639; under G17A C29G A43G G68C, not above 0.5; under C27G G48C, 0.632. In the case of C5G A69U, the yeast fitness is 0.894.

Turning to G12A U53G G58C C61A, the yeast fitness was not above 0.5.

For A36U A45C, the yeast fitness worked out at 0.6. Consider U2A U28A C55G A70G, for which the yeast fitness is not above 0.5. Under C24G U26C C31U U54C stands 0.934; under A15C C30G C66G A69U, not above 0.5. With U7G C27G U28G G68A the figure was not above 0.5; with G18C G51A A57G C66A, not above 0.5; with A20U U32A, 0.78. In the case of A14C C24G G52C C55U C66U, the yeast fitness was not above 0.5. For C30U G38A G52A, the yeast fitness was 0.621. For C11U A57G U59C G67A, the yeast fitness was not above 0.5. As for G18A A21C G58C C60U, the yeast fitness is not above 0.5. Under G23A G39C A40G stands not above 0.5; under C4U U7C C49G, 0.534; under C5U U28G A45C, 0.592. As for U3C C30A C61U, the yeast fitness was found to be 0.678. As for G6A A20U C61U G67A G68U, the yeast fitness is not above 0.5. Under C5U C29U A45C C60A stands not above 0.5; under C55G U59G, 0.566; under A14C U26C A36G, not above 0.5. U2G C24G C29G C31A: the yeast fitness is not above 0.5. U7A C34U C55G: the yeast fitness was not above 0.5. Consider C24U U32G A40U A65C, for which the yeast fitness was not above 0.5. G9A C34G C61U C66U: the yeast fitness is not above 0.5. Regarding C11G U16C C22U C55U G68U, the yeast fitness was not above 0.5. U2C C4A C29G: the yeast fitness worked out at 0.704. As for G18A A36G A42U A70C, the yeast fitness is 0.784. Turning to C24U C30U G38C, the yeast fitness was 0.55. On to G6A A43C, for which the yeast fitness was determined as 0.779.

Take U3A A14G G23C A70C: the yeast fitness was found to be 0.573. As for C11U C22G G52C G56U, the yeast fitness is not above 0.5. As to C27U U35C A36G C49G, the yeast fitness is not above 0.5. In the case of C31U G48A G56U A65G, the yeast fitness was not above 0.5.

For the variant C27G A40U A70C, the yeast fitness was not above 0.5. Under G9C A15C A36U A43U stands 0.738. Consider A37U C60U, for which the yeast fitness worked out at 0.519.

A21G C22U G63C A69C: the yeast fitness was 0.524. Under C11A C29A G67C stands not above 0.5.

With U7A C22A C30U C61U G67A G68U, the yeast fitness was not above 0.5. For U13C C31A G56C, the yeast fitness is 0.57. Under C5G A14C G18A U19C A43G A45C C46U stands not above 0.5.

Consider C5G U13C C22G C29G A45C, for which the yeast fitness is not above 0.5. Under C22G A40U A43U C61U stands not above 0.5; under A14U A20C C31G C66A, not above 0.5; under C24G A57U, 0.578. Under A21U C33G G41C stands not above 0.5; under G6C C11G U35A, not above 0.5; under G18A C24U G68C, 0.538. Consider A20C C29U U32A A70U, for which the yeast fitness is not above 0.5. For the variant A14C A20U U35C A65G A69U, the yeast fitness is not above 0.5. With C33A C46U C61G the figure was not above 0.5; with G18C C60G, not above 0.5. With G6C C24G A57U the figure was not above 0.5; with U7A C22G, 0.669; with G25C C31A A37C U47C C61U, 0.702. For the variant C5G U16A G44A C46U A69C, the yeast fitness is not above 0.5.

For the variant C4U G52C U59C, the yeast fitness is not above 0.5. With G25A G48C C49G, the yeast fitness was not above 0.5. On to U8C C30A G48A, for which the yeast fitness turned out to be 0.731. Take A15C C46U C60U: the yeast fitness came to 0.58. As to C31U G48A A65G, the yeast fitness was 0.917. Take C22U U28A C34G G38A G51A: the yeast fitness was not above 0.5.

Consider G10A C30A G48A, for which the yeast fitness amounted to 0.559.

Turning to C4U G9C C33G C49A A70G, the yeast fitness is not above 0.5. Regarding C27U U35C A36G, the yeast fitness amounted to 0.566. As to C4A U35C G48C C55U G56A C62U, the yeast fitness is not above 0.5.

On to U32A C61G G68C, for which the yeast fitness amounted to 0.601. Regarding C22G G68C, the yeast fitness is 0.696. As to C4U G10A C49A U53A G67A, the yeast fitness is not above 0.5. With U28A U35C the figure was 0.753; with A36G C49U C66G, not above 0.5; with A15G A20U C33A A36C A42U C55G C60A A69G, 0.594. Consider C27A C46U, for which the yeast fitness came out at 1.05. For A21C C34U G56A, the yeast fitness was 0.551. For the variant C22U A40G G63C G67C A69U, the yeast fitness was not above 0.5.

Turning to G6A U13A A14G A42U, the yeast fitness was not above 0.5.

Consider U7C C11A C33A A36C G63C C66G, for which the yeast fitness was not above 0.5.

For C11G C33G A57U, the yeast fitness is not above 0.5. With C4A C22G the figure was 0.65; with C4A A37G, 0.754.

Consider G6A G10C C34U G52C, for which the yeast fitness is not above 0.5.

With G12A C22G A45G C49U U53A C66G, the yeast fitness is not above 0.5. In the case of G10A U35A, the yeast fitness stood at 0.62. As for G10A G44C G63C, the yeast fitness is not above 0.5. Under U13G G25A stands 0.973; under C30G A37C, 0.673; under U8A U47C, 0.723. For U28A G52A A57U C60U A65G G68A, the yeast fitness amounted to 0.59. For the variant C11G C24U G48C, the yeast fitness was found to be 0.541. For the variant U28A A36G A37G, the yeast fitness was not above 0.5.

On to U13A U32C A69U, for which the yeast fitness is 0.995. U2C G67A: the yeast fitness was 0.911. As to C4A G9C C11G C33G A37C A45C, the yeast fitness was not above 0.5. Turning to G10A A20C G38A G41A C49U A57U, the yeast fitness is not above 0.5. For C31G G38C, the yeast fitness came to 0.826. With C4U G10C C24G C49U the figure was not above 0.5; with U13A A15U U16A A36U G44C G56A, not above 0.5. With C29G C31A the figure was 0.511; with C4U C60A, 0.532. As to U8A U16G C31U C34A A37U G41C, the yeast fitness worked out at 0.525. Take C5A G9C A42C C49G G68A: the yeast fitness was not above 0.5. Under U2G C24G C31U G67C stands not above 0.5; under G23A A57C A65U, not above 0.5.

In the case of U2A U35A A45C, the yeast fitness was not above 0.5. In the case of U13C C61G G67U, the yeast fitness came out at 0.6. On to U2C C61A, for which the yeast fitness worked out at 0.783. As to C4U U32A G52C C55U C66U, the yeast fitness is not above 0.5.

Take G6C C11A C34G C66A: the yeast fitness is not above 0.5. Under U3G U13A U16A C62U U64A stands not above 0.5; under G18A A37U C61U U64A, not above 0.5; under U13A A37C G56A, not above 0.5. With C22U C60U G67A the figure was 0.643; with U16C C31A, 0.906. With C22A C33A A36U U53A U54A the figure was 0.551; with C11U A15G A36U A43U C46G C62A, 0.635. Consider U26C G58C A69C, for which the yeast fitness came to 0.697. For C11A A20U U32C G68C, the yeast fitness is not above 0.5.

U16G A57G C62G: the yeast fitness was not above 0.5. Under A57U G68U stands 0.769; under U2A A14U C29G G44C, 0.534; under C11A A20G C62A, 0.605. Under A45C G48A C62U stands 0.606.

Regarding C5U U16G C34U A40G A43G C62A A69C, the yeast fitness is 0.565.

Consider U19G C49U U54C C62A, for which the yeast fitness is not above 0.5.

Consider C11A G50C C60U A70C, for which the yeast fitness is not above 0.5. For the variant G18A U19A C27G G39C, the yeast fitness was not above 0.5. With C5A U35C G44A G48C, the yeast fitness is not above 0.5. As for C27U C33A C60U C62G, the yeast fitness is not above 0.5. C4G C30G C55U: the yeast fitness was not above 0.5. Take C27A U32G: the yeast fitness is 0.595. U13A G48A G67C: the yeast fitness stood at 0.608.

Regarding U2C C5A C24A U47A C66G, the yeast fitness is not above 0.5.

In the case of G17A G63A A69C, the yeast fitness turned out to be 0.537. For the variant G18C U32C A57U, the yeast fitness was not above 0.5.

As to C5G G48C, the yeast fitness amounted to 0.758.

On to G17C G18C C22A C61U, for which the yeast fitness was not above 0.5. Under C22U A36G stands 0.948; under C11U A40U C55U G68A, not above 0.5. On to U7A A57U U59A A69C, for which the yeast fitness came out at 0.702. Take A21G C30G G51C: the yeast fitness was not above 0.5. As for G6A C30U G67A, the yeast fitness worked out at 0.586. As for C46U G68C, the yeast fitness was 1.02. Under U16A C34A A40U G44A G63A stands not above 0.5; under C5U A21U C33U G50A U59C, not above 0.5. Consider U2A A14U A21G C46G A57U C66U, for which the yeast fitness turned out to be 0.56. With A37U G44A the figure was 0.602; with G41C A70U, 0.88; with G51A C62A, 0.561.

Regarding G6C G12C U47A, the yeast fitness is not above 0.5. Regarding C27U G38C G44C, the yeast fitness worked out at 0.531. Under G25C A40U A42C G52A U64C C66U stands not above 0.5; under A20U G38A C49A C60G, not above 0.5.
